Laboratory results taken from ChEMBL document CHEMBL4033657, “N-Aryl-N'-ethyleneaminothioureas effectively inhibit acetylcholinesterase 1 from disease-transmitting mosquitoes” (Eur J Med Chem, 2017).
Active and inactive are the calls of the source. No cut-off for these calls is given here.

Assays:
[1] = tested on: Acetylcholinesterase (Anopheles gambiae), Q869C3 [G122S]; test: Inhibition of recombinant full length Anopheles gambiae AChE1 G122S mutant expressed in baculovirus-infected Sf9 insect cells up to 1 mM using acetylthiocholine iodide as substrate measured over 60 secs by Ellman's method
Summary of the method: (§1)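 Secreted, non-purified recombinant enzyme in growth medium, tested as enzyme source. Ellman assay at 30 °C in 0.1 M phosphate buffer pH 7.4 with 0.2 mM DTNB and 1 mM acetylthiocholine iodide; A412 followed over 60 s. Compound (100 mM DMSO stock) tested at eight concentrations, maximum 1 mM. Activity set relative to eight uninhibited controls per plate; IC50 from three-parameter variable-slope fit; 2-3 independent replicates.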

Aedes aegypti [2] = test: Inhibition of recombinant full length Aedes aegypti AChE1 expressed in baculovirus-infected Sf9 insect cells at 1 mM using acetylthiocholine iodide as substrate measured over 60 secs by Ellman's method; summary of the method: as §1
Acetylcholinesterase [3] = molecular target: T1, Acetylcholinesterase (Homo sapiens, UniProt P22303); test: Inhibition of recombinant human AChE expressed in HEK293F cells up to 1 mM using acetylthiocholine iodide as substrate measured over 60 secs by Ellman's method; conditions: HEK293; summary of the method: as §1
[4] = molecular target: Acetylcholinesterase (Anopheles gambiae) (UniProt Q869C3); test: Inhibition of recombinant full length Anopheles gambiae AChE1 expressed in baculovirus-infected Sf9 insect cells at 1 mM using acetylthiocholine iodide as substrate measured over 60 secs by Ellman's method; summary of the method: as §1
Anopheles gambiae [5] = test: Insecticidal activity against 3rd instar larvae of Anopheles gambiae Kisumu assessed as mortality at 25 uM administered via de-chlorinated tap water after 48 hrs; assay type: functional
Anopheles gambiae [6] = test: Insecticidal activity against 3rd instar larvae of Anopheles gambiae Kisumu assessed as mortality at 25 uM administered via de-chlorinated tap water after 24 hrs; assay type: functional
Summary of the method: (§2)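 Kenyan strains were reared at 27-28 °C, about 80% humidity, 12/12 h light. Per compound and concentration, 25 third-instar larvae were placed in 100 ml de-chlorinated water containing the compound and kept under insectary conditions. The negative control was plain water; the positive control was propoxur at 25 µM. Mortality was scored at 24 h; 75 treated and 50 control larvae in total.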

Anopheles gambiae [7] = test: Insecticidal activity against five days old adult Anopheles gambiae Kisumu assessed as mortality at 6.25 ng applied topically on upper part of pronotum after 24 hrs; assay type: functional
Anopheles gambiae [8] = test: Insecticidal activity against five days old adult Anopheles gambiae Kisumu assessed as mortality at 100 mM applied topically on upper part of pronotum after 48 hrs (reference value: 15 to 24%); assay type: functional; conditions: topical
Acetylcholinesterase [9] = molecular target: T1, Acetylcholinesterase; test: Inhibition of recombinant human AChE expressed in HEK293F cells using acetylthiocholine iodide as substrate measured over 60 secs by Ellman's method; design: species or system HEK293
Anopheles gambiae [10] = test: Insecticidal activity against five days old adult Anopheles gambiae Kisumu assessed as mortality at 1 nmol applied topically on upper part of pronotum after 24 hrs; assay type: functional
Aedes aegypti [11] = test: Insecticidal activity against five days old adult Aedes aegypti Mombasa assessed as mortality at 1 nmol applied topically on upper part of pronotum after 24 hrs; assay type: functional
Aedes aegypti [12] = test: Insecticidal activity against 3rd instar larvae of Aedes aegypti Mombasa assessed as mortality at 50 uM administered via de-chlorinated tap water after 24 hrs; assay type: functional; summary of the method: as §2
Acetylcholinesterase [13] = molecular target: Acetylcholinesterase (Anopheles gambiae, UniProt Q869C3, G122S); test: Inhibition of recombinant full length Anopheles gambiae AChE1 G122S mutant expressed in baculovirus-infected Sf9 insect cells using acetylthiocholine iodide as substrate measured over 60 secs by Ellman's method
Aedes aegypti [14] = test: Insecticidal activity against five days old adult Aedes aegypti Mombasa assessed as mortality at 100 mM applied topically on upper part of pronotum after 24 hrs (reference value: 3%); assay type: functional; conditions: topical
Anopheles gambiae [15] = test: Insecticidal activity against five days old adult Anopheles gambiae Kisumu assessed as mortality at 10 mM applied topically on upper part of pronotum after 48 hrs (reference value: 14 to 22%); assay type: functional; conditions: topical
Aedes aegypti [16] = test: Insecticidal activity against five days old adult Aedes aegypti Mombasa assessed as mortality at 2 mM applied topically on upper part of pronotum after 24 hrs (reference value: 2 to 10%); assay type: functional; conditions: topical
Aedes aegypti [17] = test: Insecticidal activity against five days old adult Aedes aegypti Mombasa assessed as mortality at 10 mM applied topically on upper part of pronotum after 24 hrs (reference value: 3 to 15%); assay type: functional; conditions: topical
Aedes aegypti [18] = test: Insecticidal activity against 3rd instar larvae of Aedes aegypti Mombasa assessed as mortality at 500 uM administered via de-chlorinated tap water after 48 hrs (reference value: 0 to 2%); assay type: functional
Anopheles gambiae [19] = test: Insecticidal activity against five days old adult Anopheles gambiae Kisumu assessed as mortality at 10 mM applied topically on upper part of pronotum after 24 hrs (reference value: 8 to 16%); assay type: functional; conditions: topical
Anopheles gambiae [20] = test: Insecticidal activity against five days old adult Anopheles gambiae Kisumu assessed as mortality at 10 nmol applied topically on upper part of pronotum after 24 hrs; assay type: functional
Anopheles gambiae [21] = test: Insecticidal activity against five days old adult Anopheles gambiae Kisumu assessed as mortality at 2 mM applied topically on upper part of pronotum after 24 hrs (reference value: 3 to 17%); assay type: functional; conditions: topical
Aedes aegypti [22] = test: Insecticidal activity against 3rd instar larvae of Aedes aegypti Mombasa assessed as mortality at 50 uM administered via de-chlorinated tap water after 48 hrs (reference value: 0 to 4%); assay type: functional
Anopheles gambiae [23] = test: Insecticidal activity against 3rd instar larvae of Anopheles gambiae Kisumu assessed as mortality at 500 uM administered via de-chlorinated tap water after 48 hrs; assay type: functional
Aedes aegypti [24] = test: Insecticidal activity against five days old adult Aedes aegypti Mombasa assessed as mortality at 10 mM applied topically on upper part of pronotum after 48 hrs (reference value: 3 to 15%); assay type: functional; conditions: topical
Anopheles gambiae [25] = test: Insecticidal activity against five days old adult Anopheles gambiae Kisumu assessed as mortality at 100 mM applied topically on upper part of pronotum after 24 hrs (reference value: 9 to 10%); assay type: functional; conditions: topical
[26] = molecular target: Acetylcholinesterase (Anopheles gambiae) (UniProt Q869C3); test: (§3) Inhibition of recombinant full length Anopheles gambiae AChE1 expressed in baculovirus-infected Sf9 insect cells using acetylthiocholine iodide as substrate measured over 60 secs by Ellman's method
Acetylcholinesterase [27] = molecular target: T2, Acetylcholinesterase (Anopheles gambiae, UniProt Q869C3); test: as §3
[28] = (§4) Inhibition of recombinant full length Aedes aegypti AChE1 expressed in baculovirus-infected Sf9 insect cells using acetylthiocholine iodide as substrate measured over 60 secs by Ellman's method; summary of the method: as §1
Aedes aegypti [29] = test: as §4; summary of the method: as §1
Anopheles gambiae [30] = test: Insecticidal activity against 3rd instar larvae of Anopheles gambiae Kisumu assessed as mortality at 50 uM administered via de-chlorinated tap water after 48 hrs; assay type: functional
Anopheles gambiae [31] = test: Insecticidal activity against 3rd instar larvae of Anopheles gambiae Kisumu assessed as mortality at 500 uM administered via de-chlorinated tap water after 24 hrs; assay type: functional; summary of the method: as §2
Anopheles gambiae [32] = test: Insecticidal activity against five days old adult Anopheles gambiae Kisumu assessed as mortality at 0.2 nmol applied topically on upper part of pronotum after 24 hrs; assay type: functional
Acetylcholinesterase [33] = molecular target: T2, Acetylcholinesterase; test: Inhibition of AChE1 in Anopheles gambiae body extract using acetylthiocholine iodide as substrate measured over 60 secs by Ellman's method
Aedes aegypti [34] = test: Insecticidal activity against five days old adult Aedes aegypti Mombasa assessed as mortality at 2 mM applied topically on upper part of pronotum after 48 hrs (reference value: 3 to 12%); assay type: functional; conditions: topical
Acetylcholinesterase [35] = molecular target: T2, Acetylcholinesterase; test: Inhibition of AChE1 in Anopheles gambiae head extract using acetylthiocholine iodide as substrate measured over 60 secs by Ellman's method
Aedes aegypti [36] = test: Insecticidal activity against five days old adult Aedes aegypti Mombasa assessed as mortality at 100 mM applied topically on upper part of pronotum after 48 hrs (reference value: 7 to 8%); assay type: functional; conditions: topical
[37] = Selectivity ratio of IC50 for recombinant human AChE expressed in HEK293F cells to IC50 for recombinant full length Anopheles gambiae AChE1 expressed in baculovirus-infected Sf9 insect cells
Summary of the method: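 Ratio of the hAChE IC50 divided by the higher of the AgAChE1 or AaAChE1 IC50. Each IC50 came from an Ellman assay (1 mM acetylthiocholine, 0.2 mM DTNB, pH 7.4, 30 °C) with eight concentrations up to 1 mM, using 2-3 replicates.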

Aedes aegypti [38] = test: Insecticidal activity against 3rd instar larvae of Aedes aegypti Mombasa assessed as mortality at 500 uM administered via de-chlorinated tap water after 24 hrs; assay type: functional; summary of the method: as §2
Aedes aegypti [39] = test: Insecticidal activity against five days old adult Aedes aegypti Mombasa assessed as mortality at 0.2 nmol applied topically on upper part of pronotum after 24 hrs; assay type: functional
Anopheles gambiae [40] = test: Insecticidal activity against five days old adult Anopheles gambiae Kisumu assessed as mortality at 2 mM applied topically on upper part of pronotum after 48 hrs (reference value: 13 to 38%); assay type: functional; conditions: topical
Anopheles gambiae [41] = test: Insecticidal activity against 3rd instar larvae of Anopheles gambiae Kisumu assessed as mortality at 50 uM administered via de-chlorinated tap water after 24 hrs; assay type: functional; summary of the method: as §2
Aedes aegypti [42] = test: Insecticidal activity against five days old adult Aedes aegypti Mombasa assessed as mortality at 10 nmol applied topically on upper part of pronotum after 24 hrs; assay type: functional
Aedes aegypti [43] = test: Insecticidal activity against 3rd instar larvae of Aedes aegypti Mombasa assessed as mortality at 300 uM administered via de-chlorinated tap water after 48 hrs (reference value: 0%); assay type: functional
Anopheles gambiae [44] = test: Insecticidal activity against five days old adult Anopheles gambiae Kisumu assessed as mortality at 0.01 nmol applied topically on upper part of pronotum after 24 hrs; assay type: functional
Anopheles gambiae [45] = test: Insecticidal activity against 3rd instar larvae of Anopheles gambiae Kisumu assessed as mortality at 300 uM administered via de-chlorinated tap water after 48 hrs; assay type: functional
Anopheles gambiae [46] = test: Insecticidal activity against five days old adult Anopheles gambiae Kisumu assessed as mortality at 0.1 mM applied topically on upper part of pronotum after 24 hrs (reference value: 0%); assay type: functional; conditions: topical
Aedes aegypti [47] = test: Insecticidal activity against 3rd instar larvae of Aedes aegypti Mombasa assessed as mortality at 300 uM administered via de-chlorinated tap water after 24 hrs; assay type: functional; summary of the method: as §2
Anopheles gambiae [48] = test: Insecticidal activity against 3rd instar larvae of Anopheles gambiae Kisumu assessed as mortality at 300 uM administered via de-chlorinated tap water after 24 hrs; assay type: functional; summary of the method: as §2

Structure (SMILES) | inhibition (Aedes aegypti [2]) | inhibition [4] | IC50 (Acetylcholinesterase [9]) [µM] | mortality (Anopheles gambiae [10]) [%] | mortality (Aedes aegypti [11]) [%] | mortality at 50 µM (Aedes aegypti [12]) [%] | IC50 (Acetylcholinesterase [13]) [µM] | mortality at 10000 µM (Anopheles gambiae [15]) [%] | mortality at 2000 µM (Aedes aegypti [16]) [%] | mortality at 10000 µM (Aedes aegypti [17]) [%] | mortality at 500 µM (Aedes aegypti [18]) [%] | mortality at 10000 µM (Anopheles gambiae [19]) [%] | mortality at 2000 µM (Anopheles gambiae [21]) [%] | mortality at 50 µM (Aedes aegypti [22]) [%] | mortality at 500 µM (Anopheles gambiae [23]) [%] | mortality at 10000 µM (Aedes aegypti [24]) [%] | IC50 (Acetylcholinesterase [27]) [µM] | IC50 [28] [µM] | mortality at 50 µM (Anopheles gambiae [30]) [%] | mortality at 500 µM (Anopheles gambiae [31]) [%] | also measured
S=C(NCCN1CCOCC1)Nc1ccc(Cl)cc1 | inactive | inactive | – | – | – | – | – | – | – | – | – | – | – | – | – | – | – | – | – | – | inhibition [1]: inactive; inhibition (Acetylcholinesterase [3]): inactive
CNC(=O)Oc1ccccc1OC(C)C [PROPOXUR] | – | – | – | – | – | – | – | – | – | – | – | – | – | – | – | – | – | – | – | – | mortality at 25 µM (Anopheles gambiae [5]): 100%; mortality at 25 µM (Anopheles gambiae [6]): 100%; mortality (Anopheles gambiae [7]): 100%
COc1ccccc1NC(=S)NCCN(C)C | 50% | 50% | 120 | 0 | 10 | 7 | 50 | 20 | 8 | 10 | 7 | 9 | 16 | 7 | 3 | 15 | 7.1 | 6 | 7 | 3 | mortality at 100000 µM (Anopheles gambiae [8]): 73%; mortality at 100000 µM (Aedes aegypti [14]): 10%; mortality (Anopheles gambiae [20]): 57%; mortality at 100000 µM (Anopheles gambiae [25]): 61%; inhibition [26]: Dose-dependent effect; inhibition (Aedes aegypti [29]): Dose-dependent effect; mortality (Anopheles gambiae [32]): 16%; IC50 (Acetylcholinesterase [33]): 7.6 µM; mortality at 2000 µM (Aedes aegypti [34]): 13%; IC50 (Acetylcholinesterase [35]): 7.1 µM; mortality at 100000 µM (Aedes aegypti [36]): 18%; Ratio IC50 [37]: 17; mortality at 500 µM (Aedes aegypti [38]): 5%; mortality (Aedes aegypti [39]): 8%; mortality at 2000 µM (Anopheles gambiae [40]): 23%; mortality at 50 µM (Anopheles gambiae [41]): 5%; mortality (Aedes aegypti [42]): 10%
COc1ccc(NC(=S)NCCN2CCOCC2)cc1Cl | – | – | 14 | 70 | 0 | 8 | 84 | 77 | 5 | 3 | 100 | 72 | 22 | 13 | 100 | 10 | 0.12 | 0.09 | 3 | 100 | mortality at 300 µM (Aedes aegypti [43]): 80%; mortality (Anopheles gambiae [44]): 0%; mortality at 300 µM (Anopheles gambiae [45]): 100%; mortality at 100 µM (Anopheles gambiae [46]): 0%; mortality at 300 µM (Aedes aegypti [47]): 64%; mortality (Anopheles gambiae [32]): 22%; IC50 (Acetylcholinesterase [33]): 0.15 µM; mortality at 2000 µM (Aedes aegypti [34]): 5%; IC50 (Acetylcholinesterase [35]): 0.19 µM; Ratio IC50 [37]: 117; mortality at 500 µM (Aedes aegypti [38]): 97%; mortality (Aedes aegypti [39]): 5%; mortality at 300 µM (Anopheles gambiae [48]): 100%; mortality at 50 µM (Anopheles gambiae [41]): 1%
